Experimental data reported in PMC9075995 (RSC Advances, 2019).
In brackets after ≈: the same amount, converted by molar mass. Read-outs that look alike come from different tables or passages of the source.

Columns and labels:
P. vulgaris ATCC 8427 = experiment: MIC and MBC by broth microdilution, subculture on agar; format: cell-based, Proteus vulgaris; conditions: for MBC/MFC: P. vulgaris ATCC 8427, second line per compound, subculture on agar 24 h, 37 °C; for MIC: Proteus vulgaris, ATCC8427
In short: (§1)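 EUCAST broth microdilution used Mueller-Hinton broth for bacteria and phenol-red-free RPMI-1640 for Candida. Test compound ran at a final 31.2–1000 μg ml−1, from 80 mg ml−1 DMSO stocks, with DMSO ≤1.25%. […] For MBC/MFC, 10 μl from the MIC, 2× and 4× MIC wells was plated on agar for 24 h at 37 °C. Done in duplicate, 2 sets.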

WM-115 (human melanoma) [1] = experiment: Anticancer activity, MTT assay; format: cell-based; conditions: for IC50: Homo sapiens, WM-115, 48 h, read-out: Cell culture IC50
In short: (§2)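 Human leukaemia (HL-60, NALM-6) or melanoma (WM-115) cells were exposed to the test compound for 46 h, then given MTT for a further 2 h. Fresh DMSO stocks were diluted in complete medium, with DMSO ≤0.2%. Untreated cells served as control. IC50 was taken from concentration–response curves, as mean ± SD of 4 experiments.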

E. faecalis ATCC 29212 = experiment: MIC and MBC by broth microdilution, subculture on agar; format: cell-based, Enterococcus faecalis; conditions: for MBC/MFC: second line per compound, subculture on agar 24 h, 37 °C; for MIC: Enterococcus faecalis, ATCC29212
In short: as §1

[2] = system: Supercoiled plasmid pUC57 DNA; experiment: Cleavage of pUC57 DNA, agarose gel electrophoresis; format: biochemical; conditions: 37 °C, 24 h, pH 7.2, gel electrophoresis
In short: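 Supercoiled pUC57 plasmid (4634 bp) in 10 mM Tris–HCl/50 mM NaCl, pH 7.2, was incubated with the test compound (50, 100, 200, 300, 400 μM) at 37 °C for 24 h. Samples ran on 1% agarose at 75 V in TAE, were stained with Midori green and imaged under UV. Band intensities gave the fraction of each DNA form. Control was DNA with matching DMSO in buffer. Done in triplicate.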

[3] = system: NALM-6 (leukemia lymphoblastic); experiment: Anticancer activity, MTT assay; format: cell-based, human; conditions: for anticancer activity in words: NALM-6; for IC50: Homo sapiens, NALM-6, 48 h, read-out: Cell culture IC50
In short: as §2

[4] = system: human foreskin fibroblasts HFF-1 (ATCC-SCRC-1041); experiment: Cytotoxicity on normal fibroblasts, MTT reduction assay; format: cell-based; conditions: for metabolic activity higher than untreated control cells: HFF-1, low concentrations 3.9–31.2 μM
In short: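 HFF-1 fibroblasts were seeded at 1 × 10^5/well in DMEM with 15% FCS and pen/strep and grown 48 h (37 °C, 5% CO2). They were exposed 24 h to the test compound (25 mM DMSO stocks; final 3.9–500 μM). Cells were washed and given MTT (1.5 mg ml−1) for 2 h. Formazan was dissolved overnight in 20% SDS in DMF/water and read at 550 nm. Viability is relative to 2% DMSO control; IC50 came from trend-line equations. Two experiments, duplicates each.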

C. albicans ATCC 10231 = experiment: MIC and MFC by broth microdilution, subculture on agar; format: cell-based, Candida albicans; conditions: for MBC/MFC: C. albicans ATCC 10231, second line per compound, subculture on agar 24 h, 37 °C; for MIC: Candida albicans, ATCC10231
In short: as §1

S. aureus ATCC 29213 = experiment: MIC and MBC by broth microdilution, subculture on agar; format: cell-based, Staphylococcus aureus; conditions: for MBC/MFC: S. aureus ATCC 29213, second line per compound, subculture on agar 24 h, 37 °C; for MIC: Staphylococcus aureus, ATCC29213
In short: as §1

[5] = system: HL-60 (leukemia promyelocytic); experiment: Anticancer activity, MTT assay; format: cell-based, human; conditions: for anticancer activity in words: HL-60; for IC50: Homo sapiens, HL-60, 48 h, read-out: Cell culture IC50
In short: as §2

[6] = system: S. epidermidis ATCC 12228; experiment: MIC and MBC by broth microdilution, subculture on agar; format: cell-based, Staphylococcus epidermidis; conditions: for MIC: Staphylococcus epidermidis, ATCC12228
In short: as §1

P. aeruginosa ATCC 25619 = experiment: as above; format: cell-based; conditions: Pseudomonas aeruginosa, ATCC25619
In short: as §1

[7] = system: NALM-6 (leukemia lymphoblastic); conditions: read-out: Cell culture IC50; NALM-6, referential compounds; cited from earlier work
WM-115 (human melanoma) [8] = conditions: read-out: Cell culture IC50; WM-115, referential compounds; cited from earlier work
[9] = system: HL-60 (leukemia promyelocytic); conditions: read-out: Cell culture IC50; HL-60, referential compounds; cited from earlier work

MIC (P. vulgaris ATCC 8427) | MIC [6] | IC50 (WM-115 (human melanoma) [1]) | MIC (E. faecalis ATCC 29212) | MIC (P. aeruginosa ATCC 25619) | IC50 [3] | MIC (C. albicans ATCC 10231) | MIC (S. aureus ATCC 29213) | IC50 [5] | Compound | MBC/MFC (P. vulgaris ATCC 8427) | MBC/MFC (E. faecalis ATCC 29212; E. faecalis ATCC 29212) | effect on supercoiled plasmid DNA (cleavage of Form I) [2] | MBC/MFC (C. albicans ATCC 10231) | MBC/MFC (S. aureus ATCC 29213) | other results
 |  |  |  |  |  |  |  |  | [(η^6-p-cymene)Ru(1-[amino(thioxo)methyl]-5-hydroxy-3-methyl-1H-pyrazole) Cl2 [Compound 2d] | 1000 µg/mL | 1000 µg/mL | cleavage the DNA Form I into Form II and Form III | >1000 µg/mL | 500 µg/mL | activity stronger than cisplatin (fold, from IC50 values) (WM-115 (human melanoma) [1]; WM-115): above 2 fold; anticancer activity in words [3]: inactive; viability of HFF-1 cells ([4]; HFF-1, 24 h, over tested range 3.9–500 μM): ≥ 80%; anticancer activity in words [5]: inactive
 |  |  |  |  |  |  |  |  | [(η^6-p-cymene)Ru(1-[amino(thioxo)methyl]-5-hydroxy-3-phenyl-1H-pyrazole)Cl2 [Compound 2c] | >1000 µg/mL | <31.2 µg/mL | no influence | >1000 µg/mL | 62.5 µg/mL | activity (MIC) stronger than ligand 1c ([6]; S. epidermidis ATCC 12228): more than 2 fold; activity (MIC) stronger than ligand 1c (E. faecalis ATCC 29212; E. faecalis ATCC 29212): > 16 fold
> 1000 µg/mL | 62.5 µg/mL (≈ 0.285 mM) | 752 ± 118 µM | 500 µg/mL (≈ 2.28 mM) | > 1000 µg/mL | 152 ± 26.7 µM | > 1000 µg/mL | 1000 µg/mL (≈ 4.56 mM) | 618 ± 32 µM | NC(=S)n1nc(-c2ccccc2)cc1O [Compound 1c, 1-[amino(thioxo)methyl]-5-hydroxy-3-phenyl-1H-pyrazole] | >1000 µg/mL | >1000 µg/mL |  | >1000 µg/mL | >1000 µg/mL | 
 |  |  |  |  |  |  |  |  | N.N.O=C([O-])C1(C(=O)[O-])CCC1.[Pt+2] [Carboplatin] |  |  |  |  |  | IC50 [7]: 0.7 ± 0.2 µM; IC50 (WM-115 (human melanoma) [8]): 422 ± 50.2 µM; IC50 [9]: 4.3 ± 1.3 µM
> 1000 µg/mL | 250 µg/mL (≈ 1.59 mM) | 90.9 ± 10.2 µM | 250 µg/mL (≈ 1.59 mM) | > 1000 µg/mL | 615 ± 60.9 µM | > 1000 µg/mL | 1000 µg/mL (≈ 6.36 mM) | 779 ± 125 µM | Cc1cc(O)n(C(N)=S)n1 [Compound 1d, 1-[amino(thioxo)methyl]-5-hydroxy-3-methyl-1H-pyrazole] | >1000 µg/mL | >1000 µg/mL | did not affect the DNA | >1000 µg/mL | >1000 µg/mL | 
 |  |  |  |  |  |  |  |  | Cc1cc(C)n(C(N)=S)n1.Cc1ccc(C(C)C)cc1.[Cl][Ru][Cl] [Compound 2a] | >1000 µg/mL | 125 µg/mL | no influence |  | 125 µg/mL | metabolic activity higher than untreated control cells [4]: 39–45%
 |  |  |  |  |  |  |  |  | [(η^6-p-cymene)Ru(1-[amino(thioxo)methyl]-3,5-diethyl-1H-pyrazole)Cl2 [Compound 2b] | >1000 µg/mL | 62.5 µg/mL | cleavage the DNA Form I into Form II and Form III |  | 125 µg/mL | metabolic activity higher than untreated control cells [4]: 39–45%
 |  |  |  |  |  |  |  |  | N.N.[Cl][Pt][Cl] [Cisplatin] |  |  |  |  |  | IC50 [7]: 0.7 ± 0.3 µM; IC50 (WM-115 (human melanoma) [8]): 18.2 ± 4.3 µM; IC50 [9]: 0.8 ± 0.1 µM
 |  |  |  |  |  |  |  |  | Cc1ccc(C(C)C)cc1.Cc1ccc(C(C)C)cc1.[Cl][Ru][Cl].[Cl][Ru][Cl] [Dimer, dichloro(p-cymene)ruthenium(II)dimer, reference compound] | >1000 µg/mL | >1000 µg/mL | no effect | >1000 µg/mL | >1000 µg/mL | anticancer activity in words (WM-115 (human melanoma) [1]; WM-115): inactive; anticancer activity in words [3]: inactive; anticancer activity in words [5]: inactive
> 1000 µg/mL | > 1000 µg/mL | > 1000 µM | > 1000 µg/mL | > 1000 µg/mL | 569 ± 21.9 µM | > 1000 µg/mL | > 1000 µg/mL | 584 ± 84.3 µM | Cc1cc(C)n(C(N)=S)n1 [Compound 1a, 1-[amino(thioxo)methyl]-3,5-dimethyl-1H-pyrazole] | >1000 µg/mL | >1000 µg/mL | did not affect the DNA | >1000 µg/mL | >1000 µg/mL | 
1000 µg/mL (≈ 5.46 mM) | > 1000 µg/mL | 481 ± 39.4 µM | > 1000 µg/mL | > 1000 µg/mL | 469 ± 44.4 µM | 1000 µg/mL (≈ 5.46 mM) | 1000 µg/mL (≈ 5.46 mM) | 506 ± 47.1 µM | CCc1cc(CC)n(C(N)=S)n1 [Compound 1b, 1-[amino(thioxo)methyl]-3,5-diethyl-1H-pyrazole] | 1000 µg/mL (≈ 5.46 mM) | >1000 µg/mL | did not affect the DNA | 1000 µg/mL (≈ 5.46 mM) | >1000 µg/mL | 
